procasp3 activ: activators of human procaspase-3 D3A mutant, primary screen, biochemical, absorbance, PC-3 D3A mutant, single concentration; Caspase-3 (Homo sapiens), P42574; recombinant procaspase-3 D3A, Ac-DEVD-pNA absorbance 405 nm; activation, % at 8.5 µM; 330,000 tested, 0.11% active;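 active means activation above the mean of all tested compounds plus 3 SD, cut at about 21% in these data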
Target sequence (P42574 whole entry D9A/D28A/D175A): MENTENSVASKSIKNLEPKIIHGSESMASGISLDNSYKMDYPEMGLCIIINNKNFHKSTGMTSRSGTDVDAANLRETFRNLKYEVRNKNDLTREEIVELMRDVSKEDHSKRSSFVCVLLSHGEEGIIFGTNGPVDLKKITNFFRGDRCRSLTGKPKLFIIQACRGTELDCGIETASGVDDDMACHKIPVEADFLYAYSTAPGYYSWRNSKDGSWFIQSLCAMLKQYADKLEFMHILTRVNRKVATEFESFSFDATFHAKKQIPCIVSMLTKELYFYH
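material = Procaspase-3 D3A mutant | probe or stimulus = Ac-DEVD-pNA | compound = single dose, 8.5 µM nominal compound, 0.8% DMSO | timing = 1 h preincubation, 2 h reaction | measured by = 405 nm absorbance of p-nitroaniline, reads at 0 and 120 min | benchmarks = DMSO-only low control, 5 µM PC-3 D3A high control | repeats = singlicate, each compound tested once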
proCasp7 act: procaspase-7 activators, primary screen, counter-screen for procaspase-3 activator project, biochemical, absorbance, HTS, human; Caspase-7 (Homo sapiens), P55210; recombinant procaspase-7, Ac-DEVD-pNA absorbance 405 nm; D23A/D198A/D206A triple mutant, cannot self-cleave; scale: DMSO 0, 5 µM enzyme 100; activation, % at 8.5 µM; 330,000 tested, 0.093% active;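 active means percent activation above the screen-wide mean plus 3 SD, cut at about 25% in these data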
Target sequence (P55210 whole entry D23A/D198A/D206A): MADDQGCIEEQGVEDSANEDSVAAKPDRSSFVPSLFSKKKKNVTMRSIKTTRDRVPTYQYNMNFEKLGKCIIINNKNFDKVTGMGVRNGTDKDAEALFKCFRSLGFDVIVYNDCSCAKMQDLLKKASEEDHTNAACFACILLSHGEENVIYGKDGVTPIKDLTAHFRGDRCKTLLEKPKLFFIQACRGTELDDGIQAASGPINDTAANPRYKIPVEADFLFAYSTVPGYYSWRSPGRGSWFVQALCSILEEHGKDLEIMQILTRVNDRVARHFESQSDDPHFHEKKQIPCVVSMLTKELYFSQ
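System: Procaspase-7 triple mutant (PC-7 D3A); measure: % activation from two-timepoint absorbance difference, scaled to controls; times: 1 h compound preincubation, 2 h substrate cleavage, 25 °C; also added: Ac-DEVD-pNA substrate, 400 µM as added; measured by: Epi-absorbance of released pNA at 405 nm, two timepoints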
CHT allo act: CHT positive allosteric modulators, primary screen, cell-based, membrane potential dye, choline EC20. High affinity choline transporter 1 (Homo sapiens), Q9GZV3. AID 488977, 2010. CHT-expressing cells; hits give high values; LV-AA mutant CHT in HEK293 cells. B-score at 10 µM. 310,000 tested, 0.49% active;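 active means initial fluorescence not abnormally high and integrated response B-score, plate-corrected, over 3 SD above library mean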
CHT block: inhibitors of human choline transporter CHT. 310,000 tested, 0.86% active. CHT-expressing cells, membrane potential dye, choline response; hits give low values. B-score at 10 µM. AID 488975, 2010;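 active means B-score over 3 SD under the library average, and starting fluorescence ratio not unusually high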;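 further: choline stimulus applied at its EC90 after an EC20 pre-addition; B-score computed on integrated fluorescence ratio after choline addition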
CHT inh conf: CHT inhibitors, confirmation, cell-based, membrane potential dye, duplicate | shares compounds with CHT block | CHT-expressing cells, choline membrane potential dye; LV-to-AA substituted CHT, HEK293 cells | CHT activity remaining % of control (hits give low values), % at 10 µM | 2,400 tested, 70% active | AID 493221, 2011;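 active means choline transporter activity left, mean of duplicates at 10 µM, below buffer-only control mean minus 3 SD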;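 further: depolarization triggered by choline at its EC90 following an EC20 pre-addition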
HEK293 MPD ctr: membrane potential effects in parental HEK293, counter-screen for CHT inhibitor project, cell-based, membrane potential dye; shares compounds with CHT block; choline response; active = decrease or increase beyond buffer ±3SD; membrane potential ratio readout (active if shifted either direction beyond buffer ±3SD; no single direction) at 10 µM; 2,400 tested, 4% active; AID 493222, 2011;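 further: parental cells lack the transporter so any hit is non-specific; ratio is peak minus trough fluorescence over baseline after EC90 choline challenge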
CHT activ conf: CHT activators, confirmation, cell-based, membrane potential dye, duplicate. CHT-expressing cells, membrane potential dye fluorescence (FDSS); % of choline EC20–EC90 response window; HEK293 expressing CHT LV-AA mutant; choline added at its EC20. 2,500 tested, 91% active. shares compounds with CHT allo act. activation, % at 10 µM;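 active means primary screen active, with duplicate mean activation above negative control mean plus 3 SD, cut at about 11% in these data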
HEK293 MP dye: membrane potential response in parental HEK293 cells, counter-screen for CHT activator project, cell-based, membrane potential dye | shares compounds with CHT allo act | membrane potential dye fluorescence (FDSS); measured after EC20 choline addition | ratio readout change at 10 µM, hits read low | 2,500 tested, 62% active | AID 623908, 2012;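 active means duplicate-averaged ratio beyond 3 SD from buffer wells, up or down, though filed actives are nearly all decreases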
Numbers stand for hits; – = inactive; · = not tested or not shown. A selection: hits, their analogues and other compounds. The true share with any hit is near 1.3%.

SMILES	procasp3 activ	proCasp7 act	CHT allo act	CHT block	CHT inh conf	HEK293 MPD ctr	others
CC1CCCCN1Cc1c[nH]c2ccccc12 (stereo unspecified)	–	–	–	-5.68	–	–
Oc1ccc(C[C@H]2NCCc3cc(O)c(O)cc32)cc1O	·	·	–	-6.47	27.7%	–
C[n+]1c(-c2ccccc2)cc(CCCCc2cc(-c3ccccc3)[n+](C)c(-c3ccccc3)c2)cc1-c1ccccc1	–	–	6.81	–	·	·	CHT activ conf=49.7;HEK293 MP dye=-63.7
COc1ccc(O)c(CN2CCCC(C(=O)c3ccccc3SC)C2)c1 (stereo unspecified)	–	–	–	–	·	·
Cc1ccc(-c2nc(N(C)C3CCN(C)CC3)c3ccccc3n2)cc1	–	–	–	–	·	·	CHT activ conf=36.6;HEK293 MP dye=-68.3
CN1CCN(c2ccc(N)cc2Cl)CC1	–	–	–	–	·	·
COc1ccc(-n2c(SCCN(C)C)nc3ccccc3c2=O)cc1	–	–	–	–	·	·	CHT activ conf=36.5;HEK293 MP dye=-42.3
Cc1cc(/C=C2\C(=O)NC(=O)N(Cc3ccco3)C2=O)c(C)n1-c1ccc(C(=O)O)cc1	–	–	–	-6.32	60.5%	–
NC(Cc1ccccc1)c1nc(-c2ccccc2)no1 (stereo unspecified)	–	–	–	–	·	·
CC1C(C)N1CC(O)Cn1ccnc1[N+](=O)[O-] (stereo unspecified)	–	–	–	–	·	·
Cc1cc(/C=C2\C(=O)NC(=O)N(Cc3ccco3)C2=O)c(C)n1-c1ccc(O)cc1	–	–	–	–	·	·
CCOC(=O)c1ccc2c(c1)n(Cc1ccccc1)c(C)[n+]2CC	–	–	8.06	–	·	·	CHT activ conf=46.8;HEK293 MP dye=-50.9
COc1ccc(-c2cc(-c3ccccc3)[n+](C)c(-c3ccccc3)c2)cc1	–	–	–	–	·	·	CHT activ conf=34.9;HEK293 MP dye=–
O=C(COc1ccc(Cl)cc1)N1CCN(Cc2ccc([N+](=O)[O-])cc2)CC1	–	–	–	-5.05	–	–
COc1cc(C=C2C(=O)NC(=O)NC2=O)ccc1OS(=O)(=O)c1ccccc1[N+](=O)[O-]	–	–	–	-5.28	55.5%	–
COc1ccc(CCNCc2ccc(C)s2)cc1OC	–	–	–	–	·	·
CCN1CCN(c2cc(N3CCCC3)c([N+](=O)[O-])cc2F)CC1	–	–	–	–	·	·
COc1cccc(C2CC3C(=O)C=CC2N3Cc2ccccc2)c1 (stereo unspecified)	–	–	–	-5.33	-58.9%	-39.8
O=C(O)c1ccc(-[n+]2c(-c3ccccc3)cc(-c3ccccc3)cc2-c2ccccc2)cc1	–	–	–	–	·	·
COc1ccc2c(c1O)-c1c(OC)c(OC)cc3c1[C@H](C2)N(C)CC3	–	–	8.42	–	·	·	CHT activ conf=56.4;HEK293 MP dye=-66.1
CC1CCC/C=C/C2CC(O)CC2C(O)/C=C/C(=O)O1 (stereo unspecified)	–	–	–	-6.56	45.5%	–
O=C(CCc1ccccc1)N1C[C@H]2C[C@@H](C1)c1cccc(=O)n1C2	–	–	–	–	·	·
COc1cc2c(cc1OC)-c1c(OC)c(OC)cc3c1[C@H](C2)N(C)CC3	–	–	7.64	–	·	·	CHT activ conf=43.6;HEK293 MP dye=-72.8
C[C@H]1CCC/C=C/C2C[C@H](O)CC2[C@H](O)/C=C/C(=O)O1 (stereo partly specified)	–	–	–	–	·	·
CCOC(=O)c1c(N)n(CCCOC(=O)c2ccco2)c2nc3ccccc3nc12	–	–	–	–	·	·
SMILES	procasp3 activ	proCasp7 act	CHT allo act	CHT block	CHT inh conf	HEK293 MPD ctr	others
CC[N+](C)(CC)CCCOC(=O)C(O)(c1ccccc1)C1CCCCC1 (stereo unspecified)	–	–	–	–	·	·
COc1ccc(OCC(=O)N2CCN(Cc3nc4cc([N+](=O)[O-])ccc4n3C)CC2)cc1	–	–	–	–	·	·
C1=C(CCNCc2ccccc2)CCCC1	–	–	–	–	·	·
CCOC(=O)C(O)(c1ccc(N=c2ccccn2C)cc1)C(F)(F)F (stereo unspecified)	–	–	–	–	·	·
Cc1ccc2c(c1)C1CN(C)CCC1N2C(=O)Nc1cccc(C(F)(F)F)c1 (stereo unspecified)	–	–	–	-5.42	23.4%	–
CCC(C)/C=C(C)/C=C/C1=CC2=C(Cl)C(=O)C(C)(OC(C)=O)C(=O)C2=CO1 (stereo unspecified)	–	–	–	-8.39	24.1%	–
Cc1ccc2c(c1)C1CN(C)CCC1N2C(=O)c1cccnc1Cl (stereo unspecified)	–	–	–	–	·	·
O=C1NC(=O)C(=Cc2coc3ccc(O)cc3c2=O)C(=O)N1	–	–	–	-6.31	60.5%	–
C/C(=N\N=C(N)N)c1ccccc1	–	–	–	-9.9	17.9%	–
COc1cc(C(=S)N2CCOCC2)cc(OC)c1OC(=O)Cc1ccccc1	–	–	–	-5.07	·	·
CN(C)c1cccc2c(C#N)ccc(N(C)C)c12	–	–	7.77	–	·	·	CHT activ conf=66.2;HEK293 MP dye=-69.5
CC1(O)CCN2C(=O)CCc3cccc1c32 (stereo unspecified)	–	–	·	·	·	·
O=C1NC(=O)C(=Cc2ccc(OCCOc3ccc([N+](=O)[O-])cc3)cc2)C(=O)N1	–	–	–	–	·	·
NC(C(=O)O)c1cc(=O)[nH]o1 (stereo unspecified)	–	–	–	–	·	·
Cc1ccc(C[n+]2c(-c3ccc(C)cc3)cc(-c3ccc(C)cc3)cc2-c2ccc(C)cc2)cc1	–	–	8.72	–	·	·
CN1CC(C#N)C2(O)c3ccccc3CCC2C1 (stereo unspecified)	–	–	–	–	·	·
Brc1ccc(-[n+]2c(-c3ccccc3)cc(-c3ccccc3)cc2-c2ccccc2)cc1	–	–	12.3	–	·	·
Cc1ccnc(NS(=O)(=O)c2ccc(N=Cc3c(O)n(C)c(=O)n(C)c3=O)cc2)n1	–	–	–	–	·	·

Screening results from PubChem BioAssay.
